Reference: ChEMBL document CHEMBL2176900, “Design and synthesis of a novel series of bicyclic heterocycles as potent γ-secretase modulators” (J Med Chem, 2012)
Values after ≈ are worked out from the molar mass of the structure shown.

What was measured:
[1] = tested on: Canis familiaris; assay: Antialzheimer activity in beagle dog assessed as amyloid beta 40 level in cerebrospinal fluid at 20 mg/kg, po at 24 hrs by ELISA relative to control
[2] = tested on: Mus musculus; assay: Antialzheimer activity in CD1 mouse assessed as amyloid beta 38 level in brain at 10 mg/kg, po at 4 hrs by ELISA relative to control; assay type: functional
Procedure, shortened: (§1)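 Male CD1 SPF mice, fasted overnight, got a single oral dose of 10 or 30 mg/kg. At each time point the right brain hemisphere was homogenized in 0.4% DEA/50 mM NaCl with protease inhibitors and spun at 221300g for 50 min. The supernatant was neutralized with Tris-HCl pH 6.8. Aβ38 or Aβ42 was read by sandwich ELISA with a fluorogenic peroxidase substrate (ex 320/em 420 nm). Results are mean % change versus T = 0 h, n = 4.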

[3] = tested on: Rattus norvegicus; assay: Antialzheimer activity in Sprague-Dawley rat assessed as amyloid beta 38 level in CSF at 10 mg/kg, po at 7 hrs by ELISA relative to control; assay type: functional
Procedure, shortened: (§2)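 Male Sprague-Dawley rats (180-220 g), fasted overnight, were given 10 mg/kg by gastric intubation as a 5 mg/mL suspension in 0.5% methocellulose. At 2, 4, 7 and 25 h, 50 μL CSF was taken from the cisterna magna under isoflurane, then brain was collected. Aβ37/38/40/42 were measured by MesoScale Discovery sandwich immunoassays. Results are mean % change versus T = 0 h, n = 5.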

[4] = Thermodynamic solubility in fed state simulated intestinal fluid; assay type: physicochemical; settings: read-out: Therm_solubility
Procedure, shortened: (§3)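 Thermodynamic solubility was measured in pH 4.0 and pH 7.4 buffers, 0.01 N HCl, and fasted-state and fed-state simulated intestinal fluids (FaSSIF, FeSSIF). Results are in […].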

[5] = tested on: Mus musculus; assay: Antialzheimer activity in CD1 mouse assessed as amyloid beta 38 level in brain at 30 mg/kg, po at 24 hrs by ELISA relative to control; assay type: functional
Procedure, shortened: as §1

[6] = target: Cytochrome P450 2C19 (Homo sapiens, UniProt P33261); assay: Inhibition of CYP2C19 in human liver microsomes using S-mephenytoin as substrate; assay type: ADME, Microsome
Sequence of Cytochrome P450 2C19 (P33261 whole entry): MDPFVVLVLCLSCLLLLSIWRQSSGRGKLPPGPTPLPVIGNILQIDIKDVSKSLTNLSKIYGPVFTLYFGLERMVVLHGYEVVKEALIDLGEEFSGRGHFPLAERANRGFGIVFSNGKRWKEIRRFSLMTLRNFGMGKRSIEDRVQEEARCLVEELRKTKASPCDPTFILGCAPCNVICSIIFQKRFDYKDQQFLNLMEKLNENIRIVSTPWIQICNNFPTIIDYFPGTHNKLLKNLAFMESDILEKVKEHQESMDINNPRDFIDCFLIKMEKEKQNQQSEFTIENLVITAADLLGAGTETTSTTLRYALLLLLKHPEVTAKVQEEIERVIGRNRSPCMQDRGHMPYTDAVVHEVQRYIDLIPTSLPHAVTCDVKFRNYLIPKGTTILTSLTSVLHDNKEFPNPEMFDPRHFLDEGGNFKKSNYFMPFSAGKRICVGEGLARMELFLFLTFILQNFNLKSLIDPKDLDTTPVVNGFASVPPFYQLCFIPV

[7] = tested on: Mus musculus; assay: Inhibition of gamma-secretase in CD1 mouse assessed as total amyloid beta level in brain at 30 mg/kg, po at 24 hrs by ELISA relative to control; assay type: functional; design: scale not given: the % may be the effect or the level left
Procedure, shortened: (§4)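 Fasted male CD1 SPF mice were dosed orally at 10 or 30 mg/kg in 20% Captisol. Right hemisphere was homogenized in 0.4% DEA/50 mM NaCl and the high-speed supernatant neutralized. Aβtotal ELISA used N-terminal JRF/rAβ/2 capture, biotinylated 4G8 and streptavidin-peroxidase, then a fluorogenic substrate (ex 320/em 420 nm). Standards spanned 10000–0.3 pg/mL. Values are % change vs T = 0 h, n = 4.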

[8] = tested on: Rattus norvegicus; assay: Antialzheimer activity in Sprague-Dawley rat assessed as amyloid beta 40 level in CSF at 10 mg/kg, po at 2 hrs by ELISA relative to control; assay type: functional
Procedure, shortened: as §2

[9] = tested on: Canis familiaris; assay: Antialzheimer activity in beagle dog assessed as amyloid beta 42 level in cerebrospinal fluid at 20 mg/kg, po at 24 hrs by ELISA relative to control
[10] = tested on: Mus musculus; assay: Antialzheimer activity in CD1 mouse assessed as amyloid beta 42 level in brain at 10 mg/kg, po at 24 hrs by ELISA relative to control; assay type: functional
Procedure, shortened: as §1

[11] = target: hERG (KCNH2) (Homo sapiens, UniProt Q12809); assay: Inhibition of human ERG at 3 uM by patch clamp assay
Sequence of hERG (KCNH2) (Q12809 whole entry): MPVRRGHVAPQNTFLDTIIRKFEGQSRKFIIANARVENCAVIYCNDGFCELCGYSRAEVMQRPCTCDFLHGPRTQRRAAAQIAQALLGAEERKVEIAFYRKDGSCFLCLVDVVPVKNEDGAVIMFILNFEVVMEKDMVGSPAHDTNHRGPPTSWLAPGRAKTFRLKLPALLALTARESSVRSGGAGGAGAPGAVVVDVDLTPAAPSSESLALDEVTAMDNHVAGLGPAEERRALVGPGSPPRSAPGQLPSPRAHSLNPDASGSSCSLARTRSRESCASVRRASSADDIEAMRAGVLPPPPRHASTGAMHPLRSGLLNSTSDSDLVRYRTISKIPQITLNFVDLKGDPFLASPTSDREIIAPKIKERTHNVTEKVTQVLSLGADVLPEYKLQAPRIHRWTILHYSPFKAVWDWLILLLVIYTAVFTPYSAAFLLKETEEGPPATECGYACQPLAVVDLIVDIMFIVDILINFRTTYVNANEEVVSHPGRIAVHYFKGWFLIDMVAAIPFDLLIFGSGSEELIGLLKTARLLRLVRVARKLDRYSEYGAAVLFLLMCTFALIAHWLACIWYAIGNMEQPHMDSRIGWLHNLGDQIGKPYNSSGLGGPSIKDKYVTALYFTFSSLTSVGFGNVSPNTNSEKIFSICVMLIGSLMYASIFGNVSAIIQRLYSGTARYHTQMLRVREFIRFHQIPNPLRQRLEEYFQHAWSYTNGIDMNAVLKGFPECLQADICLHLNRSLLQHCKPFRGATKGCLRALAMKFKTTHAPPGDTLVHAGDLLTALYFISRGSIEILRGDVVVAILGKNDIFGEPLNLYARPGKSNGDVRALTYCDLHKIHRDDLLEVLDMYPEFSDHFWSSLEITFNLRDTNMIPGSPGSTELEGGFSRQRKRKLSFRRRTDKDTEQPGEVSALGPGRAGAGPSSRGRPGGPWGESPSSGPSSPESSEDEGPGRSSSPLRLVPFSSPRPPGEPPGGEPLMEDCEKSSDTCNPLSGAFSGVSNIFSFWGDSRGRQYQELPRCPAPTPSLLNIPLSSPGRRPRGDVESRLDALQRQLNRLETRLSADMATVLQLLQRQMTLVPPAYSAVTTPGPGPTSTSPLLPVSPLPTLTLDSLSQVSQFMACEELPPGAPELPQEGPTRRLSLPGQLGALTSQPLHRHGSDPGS
Procedure, shortened: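 Potassium membrane current was recorded with an automated patch-clamp system at 3 μM, with a vehicle control.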

[12] = tested on: Mus musculus; assay: Inhibition of gamma-secretase in CD1 mouse assessed as total amyloid beta level in brain at 10 mg/kg, po at 24 hrs by ELISA relative to control; assay type: functional; design: scale not given: the % may be the effect or the level left
Procedure, shortened: as §4

[13] = tested on: Canis familiaris; assay: Antialzheimer activity in beagle dog assessed as amyloid beta 38 level in cerebrospinal fluid at 20 mg/kg, po at 24 hrs by ELISA relative to control
[14] = tested on: Plasma; assay: Plasma concentration in CD1 mouse at 10 mg/kg, po at 48 hrs by LC-MS/MS analysis; assay type: ADME, organism-based; design: dose 10 mg/kg, route oral; settings: in vivo, BLD = below limit of detection
Procedure, shortened: (§5)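 Mice received a single 10 or 30 mg/kg oral dose. Plasma was sampled at several time points up to 48 h, with EDTA plasma obtained by centrifugation at 1900g, 10 min, 4 °C. Compound was quantified by LC-MS/MS, n = 4.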

[15] = Plasma concentration in CD1 mouse at 30 mg/kg, po at 8 hrs by LC-MS/MS analysis; assay type: ADME, organism-based; design: dose 30 mg/kg, route oral
Procedure, shortened: as §5

[16] = Thermodynamic solubility in buffer at pH 4; assay type: physicochemical; settings: read-out: Therm_solubility
Procedure, shortened: as §3

[17] = Drug metabolism in dog liver microsomes at 1 uM after 15 mins by ion-trap mass spectrophotometry; assay type: ADME, Canis lupus familiaris, Microsome; settings: read-out: Drug metabolism
[18] = Plasma concentration in CD1 mouse at 10 mg/kg, po at 8 hrs by LC-MS/MS analysis; assay type: ADME, organism-based; design: dose 10 mg/kg, route oral
Procedure, shortened: as §5

[19] = tested on: Mus musculus; assay: Antialzheimer activity in CD1 mouse assessed as amyloid beta 38 level in brain at 30 mg/kg, po at 4 hrs by ELISA relative to control; assay type: functional
Procedure, shortened: as §1

[20] = tested on: Liver microsomes; assay: Drug metabolism in human liver microsome assessed as reactive metabolite formation by cyanide-trapping assay; assay type: ADME
[21] = tested on: Rattus norvegicus; assay: Antialzheimer activity in Sprague-Dawley rat assessed as amyloid beta 37 level in CSF at 10 mg/kg, po at 25 hrs by ELISA relative to control; assay type: functional
Procedure, shortened: as §2

[22] = tested on: Rattus norvegicus; assay: Antialzheimer activity in Sprague-Dawley rat assessed as amyloid beta 40 level in CSF at 10 mg/kg, po at 4 hrs by ELISA relative to control; assay type: functional
Procedure, shortened: as §2

[23] = tested on: Mus musculus; assay: Antialzheimer activity in po dosed CD1 mouse assessed as amyloid beta 42 level in brain at 4,8 and 24 hrs by ELISA; assay type: functional, organism-based
Procedure, shortened: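 Overnight-fasted male CD1 SPF mice got one oral dose (10 or 30 mg/kg) formulated in 20% Captisol in water. Right brain hemisphere was homogenized in 0.4% DEA/50 mM NaCl with protease inhibitors and spun at 221300g. Supernatant was neutralized with Tris-HCl pH 6.8. Aβ42 was measured by ELISA (C-terminal JRF/cAβ42/26 capture, fluorogenic peroxidase read ex 320/em 420 nm). Values are mean % change vs T = 0 h, n = 4.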

[24] = tested on: Mus musculus; assay: Inhibition of gamma-secretase in CD1 mouse assessed as total amyloid beta level in brain at 30 mg/kg, po at 8 hrs by ELISA relative to control; assay type: functional; design: scale not given: the % may be the effect or the level left
Procedure, shortened: as §4

[25] = tested on: Rattus norvegicus; assay: Antialzheimer activity in Sprague-Dawley rat assessed as amyloid beta 37 level in brain at 10 mg/kg, po at 4 hrs by ELISA relative to control; assay type: functional
Procedure, shortened: as §2

[26] = tested on: Brain; assay: Drug uptake in Sprague-Dawley rat brain at 10 mg/kg, po at 25 hrs by LC-MS/MS analysis; assay type: ADME, organism-based; design: dose 10 mg/kg, route oral; settings: in vivo, BLD = below limit of detection
Procedure, shortened: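 Overnight-fasted male Sprague–Dawley rats (180–220 g) were dosed 10 mg/kg by gastric intubation of a 5 mg/mL suspension in 0.5% methocellulose. Rats were anesthetized with isoflurane, CSF was taken from the cisterna magna, then they were decapitated. Brain compound levels were measured as in the mouse assay. n = 5.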

COc1nc(Nc2cccc3c2nc(-c2ccc(F)cc2)n3C)ccc1-n1cnc(C)c1
Activity [1]: 113% | Activity [2]: 141% | Activity [3]: 153% | solubility thermodynamic [4]: 20 µg/mL (≈ 46.7 µM) | Activity [5]: 101% | IC50 [6]: 3.5 µM | Activity [7]: 104% | Activity [8]: 60% | Activity [9]: 89% | Activity [10]: 94% | inhibition at 3 µM [11]: 30% | Activity [12]: 94% | Activity [13]: 114% | Cp [14]: BLD | concentration at 8 h [15]: 10.5 µM | solubility thermodynamic [16]: < 1 µg/mL | metabolised at 0.25 h, 1 µM [17]: 37% | concentration at 8 h [18]: 2.7 µM | Activity [19]: 165% | Drug metabolism [20]: Not Active | Activity [21]: 124% | Activity [22]: 60% | Activity [23]: Dose-dependent effect | Activity [24]: 83% | Activity [25]: 506% | Drug uptake [26]: BLD
